Data set [1] concerns Mus musculus. Put plainly: Apparent peripheral volume of distribution in mouse at 10 to 100 mg/kg, ip. Type of data set: ADME, organism-based. Further details: dose 10-100 mg/kg, route intraperitoneal. The settings on record: in vivo. The method, boiled down: (§1)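 Mice, three groups, each received a single intraperitoneal gatifloxacin dose of 10, 50 or 100 mg/kg. Sera were taken by exsanguination under anaesthesia from three mice per group at 0.25–12 h post-dose and stored at −70°C. Levels were measured by bioassay (S. aureus ATCC 29213 indicator; standard curve in control mouse serum) in triplicate, detection range 0.12–64 μg/ml. Pooled data were fitted by maximum likelihood to a two-compartment model with first-order absorption and lag time.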

A short description of data set [2]: Ratio of AUC (0 to 24 hrs) for Staphylococcus aureus infected ICR/Swiss mouse model to MIC for Staphylococcus aureus. Type of data set: functional.
Data set [3] relates to Mus musculus. Description: Tlag in mouse at 10 to 100 mg/kg, ip. The settings on record: in vivo. Further details: dose 10-100 mg/kg, route intraperitoneal. Type of data set: ADME, organism-based. The method, boiled down: as §1
Data set [4] is described as follows: Apparent total clearance in mouse at 10 to 100 mg/kg, ip. Type of data set: ADME, organism-based. On the set-up: dose 10-100 mg/kg, route intraperitoneal. The settings on record: in vivo, read-out: CLt/F (converted). The method, boiled down:
as §1

The nature of data set [5]: Ratio of AUC (0 to 24 hrs) for Staphylococcus infected patient to MIC for Staphylococcus. Type of data set: functional.
A short description of data set [6]: Half life in human. The settings on record: in vivo. Type of data set: ADME, organism-based.
The subject of the next data set is Bacillus anthracis. Put plainly: Antimicrobial activity against Bacillus anthracis Ames after 18 hrs by microdilution method. Type of data set: functional. On the technique in general: In broth dilution the organism is exposed to a series of concentrations in liquid medium.
Data set [7] relates to Mus musculus. Put plainly: Apparent distribution clearance in mouse at 10 to 100 mg/kg, ip. To be noted: in vivo. Type of data set: ADME, organism-based. Further details: dose 10-100 mg/kg, route intraperitoneal. A digest of the protocol: as §1
Data set [8] concerns Mus musculus. Description: Apparent volume of distribution with respect to the bioavailability in mouse at 10 to 100 mg/kg, ip. Type of data set: ADME, organism-based. The settings on record: in vivo. The method, boiled down: as §1
Data set [9] can be described thus: Apparent total clearance in human. To be noted: in vivo, read-out: CLt/F (converted). Type of data set: ADME, organism-based.
Data set [10] in a line: Ratio of AUC (0 to 24 hrs) for Enterococcus infected patient to MIC for Enterococcus. Type of data set: functional.
Data set [11] in a line: Half life in mouse at 10 to 100 mg/kg, ip. Type of data set: ADME, organism-based. On the set-up: dose 10-100 mg/kg, route intraperitoneal. To be noted: in vivo. A digest of the protocol:
as §1

Molecules are shown by their SMILES. ≈ marks a conversion by molar mass, not a printed value.

One may read the half-life as the time needed for the level to fall by half in the phase considered. Read a high half-life as slow loss. As usually defined, the MIC is the lowest concentration found to suppress growth. Consider `COc1c(N2CCNC(C)C2)c(F)cc2c(=O)c(C(=O)O)cn(C3CC3)c12` (configuration not stated) [GATIFLOXACIN], for which the Vp/F in the data set with Mus musculus [1] came out at 1.6 L/kg. In addition, the Ratio in [2] worked out at 83; in data set [5] it was 85; in [10], 85. In addition, the Tlag in the data set on Mus musculus [3] amounted to 0.23 h. For the same compound, the CL/F in data set [4] was 45 mL/min/kg; in [9] it was 1.67 mL/min/kg. Also, the results for the half-life in data set [6] and in data set [11] were 9 h and 0.6 h, respectively. In the data set on Bacillus anthracis, this compound gave a minimal inhibitory concentration (MIC) of 0.125 µg/mL (≈ 0.333 µM). Also, the CLd/F in the data set with Mus musculus [7] turned out to be 128 mL/min/kg. Moreover, the Vc/F in the data set with Mus musculus [8] is 0.2 L/kg.

(Values after ChEMBL document CHEMBL1151423, “Pharmacokinetics-pharmacodynamics of gatifloxacin in a lethal murine Bacillus anthracis inhalation infection model” (Antimicrob Agents Chemother, 2007).)
